Compound activity as filed in PubChem BioAssay.
PfHsp90 set2: growth inhibition of PfHsp90-expressing yeast, primary screen, antimalarial PfHsp90 inhibitor project, S. cerevisiae, BacTiter-Glo luminescence, single point, set 2. BacTiter-Glo ATP, 48 h; yeast lacking PDR1 and PDR3 efflux regulators. inhibition, % at 9.4 µM. 310,000 compounds, 0.32% hits. AID 504621, 2011;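 active = every replicate shows inhibition above about 80%, whatever the replicate mean, limit read from the data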;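 note: 0% = DMSO neutral controls and 100% = 20 µM radicicol positive controls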
MLL AF4-AF9 inh: inhibitors of AF4 peptide binding to AF9, primary screen, biochemical, AlphaScreen, biotin-AF4 peptide, FLAG-AF9, single point; Protein AF-9 (Homo sapiens), P42568; inhibition, % at 10 µM; 350,000 compounds, 0.47% hits; AID 651704, 2012;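 active = every replicate reaching a set inhibition limit, whatever the replicate mean, cut at about 25% in these data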;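 note: 0% = plate neutral control median and 100% = total signal loss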
DENV2 CPE: inhibitors of DENV2 cytopathic effect, primary screen, cell-based, plate reader, single concentration. DENV2-infected cells, cytopathic effect rescue. CPE inhibition, % at 9.99 µM. 350,000 compounds, 1.7% hits. AID 651640, 2012; in the data active = CPE inhibition above about 20%, passing the limit was not always enough; tested in BHK-21 cells;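 note: 0% = median of neutral control wells and 100% = median of positive control wells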
Ecoli rRNA inh: reduced GFP signal of wild-type E. coli, primary screen, bacterial rRNA inhibitor project, GFP/RFP fluorescence, OD600, single point; E. coli WT GFP vs humanized-ribosome RFP mutants, 24 h; active compounds read low; DMSO median 0, no signal -100; GFP signal change (wild-type ribosome), % (test concentration not listed); 350,000 compounds, 1.6% hits;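 active = significant combined selectivity score with lowered wild-type GFP, culture density cut under 30%, mutant RFP and density less affected; inactive = any of these conditions unmet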
Cneo AK release: Cryptococcus neoformans cell lysis inducers, primary screen, AK release luminescence, single concentration; C. neoformans lysis, adenylate kinase release luminescence, 4 h; normalised: neutral wells 0, clomiphene wells 100; lysis activity, % at 15 µM; 360,000 compounds, 0.2% hits;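 active = mean lysis activity across replicates of at least 80%, whatever share of replicates individually reach that level; inactive = mean lysis activity below 80%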
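Assay system: C. neoformans cells. Amount: yeast cell density of 5 × 10^6 cells/mL. Technique: AK luminescence. Buffer or medium: YPD. Times: static 4 h at 37 °C with compound, 1 h detection. Dosing: single-point compound dose. Read-out: lysis from increased AK signal.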
S100A4 inh HTS: inhibitors of S100A4-myosin IIA peptide binding, primary screen, biochemical, fluorescence polarization, TAMRA-MyoIIA peptide; AID 652163, 2013; inhibition, % at 10.7 µM; Protein S100-A4 (Homo sapiens), P26447; 360,000 compounds, 0.14% hits;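 active = mean inhibition of at least 70% across replicates, with every replicate also reaching that level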
Target sequence (P26447 whole entry, looked up): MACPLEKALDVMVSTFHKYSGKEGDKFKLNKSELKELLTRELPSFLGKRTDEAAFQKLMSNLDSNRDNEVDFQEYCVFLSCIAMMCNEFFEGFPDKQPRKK
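Test system: S100A4 monomer protein. Medium: HEPES buffer with Ca2+, pH 7.2. Reagent: fluorescent myosin IIA peptide, 5 nM. Compound dosing: single-point compound testing. Timing: 5 min between mix addition and reading. Benchmarks: DMSO neutral and TFP positive wells.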
* marks the source's active call; other numbers are inactive results. A selection: hits, their analogues and other compounds. The true share with any hit is near 3.2%.

Results for CO[C@H]1CN(C)C(=O)c2ccc(NC(=O)c3ccc(Oc4ccccc4)cc3)cc2OC[C@@H](C)NC[C@H]1C ?
MLL AF4-AF9 inh: 10.3; DENV2 CPE: 31.4*; Ecoli rRNA inh: -4.5; Cneo AK release: -0.2; S100A4 inh HTS: -1.6

How did COc1ccc(NC(=O)c2ccc(COc3ccccc3)o2)c(OC)c1 do in these assays?
PfHsp90 set2: -2.2; MLL AF4-AF9 inh: -0.6; DENV2 CPE: -2.4; Ecoli rRNA inh: -24.5; Cneo AK release: -1.3; S100A4 inh HTS: 0.1

Results for C[C@H](CO)N1C[C@H](C)[C@H](CN(C)Cc2ccc(C(F)(F)F)cc2)Oc2ccc(NC(=O)C3CCCCC3)cc2CC1=O ?
MLL AF4-AF9 inh: 2.3; DENV2 CPE: 0.1; Ecoli rRNA inh: -1.0; Cneo AK release: 1.6; S100A4 inh HTS: -13.1

What do the screens show for `COc1ccccc1-c1nc2cc3ccccc3cc2nc1-c1ccccc1`?
PfHsp90 set2: -10.5; MLL AF4-AF9 inh: 26.0*; DENV2 CPE: 2.9; Ecoli rRNA inh: -23.0; S100A4 inh HTS: -3.5

How did OC(CSc1nc(-c2ccccc2)c(-c2ccccc2)o1)CC(O)c1ccccc1 (stereo not drawn) do in these assays?
MLL AF4-AF9 inh: -0.2; DENV2 CPE: 30.1*; Cneo AK release: -6.9; S100A4 inh HTS: -2.0

What do the screens show for `COc1ccc(S(=O)(=O)Nc2cccc3c2O[C@@H](CN(C)C(=O)Nc2c(C)noc2C)[C@@H](C)CN([C@@H](C)CO)C3=O)cc1`?
MLL AF4-AF9 inh: -2.9; DENV2 CPE: 26.3*; Ecoli rRNA inh: 2.6; Cneo AK release: 0.4; S100A4 inh HTS: inconclusive

How did COc1ccc(C(=O)/C=C/C(=O)N(Cc2ccccc2)C(C(=O)NC2CCCCC2)c2ccncc2)c(O)c1 (stereo not drawn) do in these assays?
PfHsp90 set2: -39.0; MLL AF4-AF9 inh: -15.1; DENV2 CPE: 40.8*; Ecoli rRNA inh: -13.0; Cneo AK release: 1.6; S100A4 inh HTS: 0.1

How did COc1ccc2c3c(n(C)c2c1)[C@@H](CO)N(C(=O)C1CCOCC1)CC31CN(C(=O)C2CC2)C1 do in these assays?
MLL AF4-AF9 inh: -18.6; DENV2 CPE: -0.8; Ecoli rRNA inh: -0.2; S100A4 inh HTS: -15.5

Results for CCS(=O)(=O)NCC[C@@H]1CC[C@@H](NS(=O)(=O)c2ccccc2C)[C@H](CO)O1 ?
MLL AF4-AF9 inh: 1.7; DENV2 CPE: 49.6*; Ecoli rRNA inh: 1.3; Cneo AK release: 2.5; S100A4 inh HTS: 2.7

What do the screens show for `C[C@@H]1CCCCO[C@H](CN(C)C(=O)Nc2cccc3ccccc23)[C@@H](C)CN([C@@H](C)CO)C(=O)c2cc(NS(=O)(=O)c3cn(C)cn3)ccc2O1`?
DENV2 CPE: 89.0*; Ecoli rRNA inh: -2.8; Cneo AK release: -20.7

What do the screens show for `CCNC(=O)C[C@H]1CC[C@H]2[C@@H](COc3ccc(NC(=O)c4cccc(OC)c4)cc3C(=O)N2C)O1`?
MLL AF4-AF9 inh: -1.4; DENV2 CPE: 7.1; Ecoli rRNA inh: -1.3; Cneo AK release: -1.3; S100A4 inh HTS: -1.8

Results for COc1cc(C(=S)N2CCCC2)ccc1OCc1ccc(C)cc1 ?
PfHsp90 set2: -2.1; MLL AF4-AF9 inh: 2.2; DENV2 CPE: 47.0*; Ecoli rRNA inh: -17.1; Cneo AK release: 3.9; S100A4 inh HTS: 4.2

How did COc1ccc(OCC(=O)N/N=C/c2ccncc2)cc1 do in these assays?
MLL AF4-AF9 inh: -0.5; DENV2 CPE: -3.7; Ecoli rRNA inh: -0.6; Cneo AK release: 1.2; S100A4 inh HTS: 0.0

How did Cc1ccc(C)c(N(C(=O)c2csnn2)C(C(=O)NC2CCCCC2)c2ccccn2)c1 (stereo not drawn) do in these assays?
PfHsp90 set2: 3.0; MLL AF4-AF9 inh: 37.3*; DENV2 CPE: 0.8; Ecoli rRNA inh: 2.8; Cneo AK release: 1.0; S100A4 inh HTS: -4.7
